By Kd is commonly meant a measure of binding affinity in units of concentration.

Kd data for 167 variants are collected here from the RNAGym collection of RNA variant scans (doi:10.1038/nmeth.2970).

B1: NELF-E aptamer (parent)
chain: CCCAACGACUGCCGAGCGAGAUUACGCUUGAGCGCCCCACUGAGGAUGCCCACGGGCGAUUGGGGCACGG

This series covers variants of B1. Briefly: HiTS-RAP. Conditions: with NELF-E (Drosophila). In outline:
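Kd came from weighted Hill fits to the first binding curve, with intensities normalised to sequencing intensity and averaged per sequence, keeping only fits whose variance was below 1,000,000. That curve was imaged on an Illumina GAIIx flowcell, where sequenced aptamer DNA templates with a T7 promoter and ter site had been transcribed in situ by T7 RNA polymerase and halted by GST-Tus (30 minutes, 37°C). Before each image, clusters equilibrated for 30 minutes at room temperature with NELF-E-mOrange at 0.064 to 1000 nM in HEPES binding buffer.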
For A4G C6U, the Kd stood at 6.08 nM.

As for A4G C6A, the Kd was determined as 6.8 nM. The result for A4G C6G reads 5.28 nM; that for A5G C38U, 9.85 nM.

Take A4G C13U: the equilibrium dissociation constant (Kd) turned out to be 4.78 nM. A4G C13A: the Kd was 5.91 nM. For A4G C13G, the Kd came out at 5.3 nM. A4G U47A: the Kd stood at 12.3 nM. Next, A4G U47G: 7.07 nM; A5G A8G: 6.06 nM. Regarding A5G A8C, the Kd amounted to 9.31 nM. A5G A8U: the Kd worked out at 6.29 nM. As for A4G C53A, the Kd turned out to be 6.64 nM. The result for A4G C53U reads 3.85 nM; that for A4G C53G, 7.58 nM; that for A4U A8U, 6.22 nM.

For A4U A8G, the Kd was found to be 6.19 nM. Next, A4G G45U: 8.32 nM; A4G G45A: 85.6 nM. Take A5G C53U: the Kd is 4.59 nM. Take A5G A24G: the Kd came to 6.27 nM. Turning to A4G C37A, the Kd stood at 12.3 nM. Next, A4G C37G: 6.99 nM; A4G C37U: 13.2 nM. Next, A4U U28A: 5.47 nM; A4U U28C: 7.47 nM.

For the variant A4C C6G, the dissociation constant Kd was found to be 8.66 nM. Regarding A4G A24G, the Kd came to 6.26 nM. On to A4G A24U, for which the Kd is 6.89 nM. For the variant A4C A24G, the Kd was 7.08 nM. For A4G A31G, the Kd worked out at 7.17 nM.

In the case of A4G A31C, the dissociation constant Kd stood at 4.18 nM. Regarding A4G A31U, the Kd was 6.57 nM. A4C C12G: the dissociation constant Kd was found to be 7.65 nM. The result for A4U C66U reads 5.14 nM; that for A5G C50G, 6.45 nM; that for A5G C50U, 21.6 nM.

On to A5G A46U, for which the dissociation constant (Kd) is 90.8 nM. Consider A5G A46G, for which the equilibrium dissociation constant (Kd) turned out to be 15.3 nM. A4G U29C: the Kd was 6.03 nM.

A4G U29G: the Kd was found to be 5.5 nM.

For the variant A4G U29A, the Kd worked out at 5.44 nM.

Regarding A4G G7U, the Kd was 6.07 nM. For the variant A4G G7C, the Kd was 7.38 nM. Take A4G G7A: the Kd worked out at 6.95 nM. Take A5G C27U: the dissociation constant (Kd) came to 5.87 nM. On to A5G A52G, for which the Kd was determined as 4.26 nM. In the case of A5G A52U, the dissociation constant Kd turned out to be 17 nM. Next, A5C G7U: 7.5 nM; A4G C49U: 20.8 nM. For the variant A4G G56A, the Kd was determined as 9.42 nM.

For the variant A4G G56U, the Kd came to 6.06 nM. Consider A5G C66U, for which the Kd was 6.42 nM. Turning to A4G C27U, the Kd turned out to be 4.47 nM. Turning to A4G C27G, the Kd turned out to be 5.73 nM. In the case of A4G C27A, the Kd came out at 5.54 nM.

On to A4U A21G, for which the Kd is 5.7 nM. As to A4U A21U, the equilibrium dissociation constant (Kd) was found to be 6.22 nM.

A4C U23G: the Kd amounted to 7.29 nM. Regarding A4G G34C, the Kd turned out to be 10.8 nM. For A4G G34A, the Kd came to 7.45 nM.

On to A4G G34U, for which the Kd was 6.59 nM. With A4G A21G, the Kd amounted to 6 nM.

Regarding A4G A21U, the Kd was 5.84 nM. For A4G C33G, the dissociation constant Kd turned out to be 5.81 nM.

Consider A4G C33A, for which the Kd is 5.4 nM. In the case of A4G C33U, the Kd came to 5.81 nM.

As for A4C A8G, the Kd was determined as 6.82 nM.

For A4G U23G, the Kd was 5.42 nM.

A4G U23C: the Kd was 4.96 nM. With A4G U23A, the Kd came out at 5.89 nM.

Take A5C G14U: the Kd amounted to 6.73 nM. Take A5G C37U: the Kd turned out to be 10.4 nM. The result for A4U U47G reads 6.26 nM; that for A4U U47A, 12.5 nM; that for A4G U10A, 5.89 nM. Consider A4G U10C, for which the Kd is 5.06 nM. A4G U10G: the Kd amounted to 5.09 nM. Regarding A4C C9G, the Kd was found to be 7.49 nM. As to A4G G26A, the Kd came out at 4.55 nM. Take A4G G26U: the Kd is 7.06 nM. Next, A4G U61A: 37.8 nM; A4G U61G: 9.81 nM; A4G U61C: 66.2 nM. As for A4U U29G, the Kd stood at 5.91 nM.

With A4U U29C, the Kd came out at 5.56 nM. Turning to A4U U29A, the dissociation constant Kd was 4.29 nM.

As for A4U C6G, the Kd turned out to be 5.99 nM. In the case of A4U C6U, the Kd is 6.4 nM. Turning to A4G A59U, the Kd stood at 113 nM. Consider A4G A59G, for which the dissociation constant (Kd) was 40 nM.

Turning to A4G U60C, the Kd worked out at 9.89 nM. Next, A4G U60A: 10.6 nM. As for A4G U60G, the Kd is 6.94 nM. In the case of A5G A59G, the Kd was found to be 29.5 nM. Take A5G A59U: the dissociation constant Kd stood at 113 nM.

Regarding A4C G14U, the equilibrium dissociation constant (Kd) was found to be 7.54 nM.

As to C1G, the Kd is 4.93 nM. Regarding C1A, the Kd is 4.94 nM. Consider C1U, for which the Kd came to 4.73 nM. The result for A5G A15G reads 6.77 nM; that for A5G A15U, 7.04 nM. Regarding A4G A15G, the Kd is 4.97 nM. For the variant A4G A15U, the Kd was 6.63 nM. In the case of A4U G30A, the dissociation constant Kd was determined as 3.77 nM.

On to A5C U29G, for which the equilibrium dissociation constant (Kd) is 7.04 nM. On to A4G G55C, for which the Kd is 8.07 nM. The result for A4G G55A reads 8.61 nM; that for A4G G55U, 7.68 nM; that for A4G G48U, 8.36 nM. Consider A4G G48A, for which the Kd was found to be 11 nM. In the case of A4G A43C, the equilibrium dissociation constant (Kd) came to 90.1 nM.

As to A4G A43U, the Kd turned out to be 57 nM. A4G A43G: the Kd was 22.2 nM. As to A5C C13G, the Kd was determined as 6.73 nM. Take C3G: the Kd was 5.16 nM.

As to C3A, the Kd was 5.8 nM.

For the variant C3U, the Kd turned out to be 5.55 nM. A5G A19G: the Kd amounted to 5.88 nM. Next, A5G A19U: 7.26 nM; A4G G42A: 45.2 nM; A4G G42U: 9.27 nM.

As for A4U G65A, the dissociation constant (Kd) amounted to 5.54 nM. For the variant A4U G65U, the Kd amounted to 6.16 nM. A4G G18U: the Kd came to 5.96 nM. Regarding A4G G18A, the Kd was found to be 5.38 nM.

Turning to A4U G16U, the Kd was determined as 6.93 nM. As for A4G A52G, the Kd is 4.59 nM. The result for A4G A52U reads 18.3 nM; that for A4G A52C, 6.42 nM; that for A4U A59G, 70.4 nM.

In the case of A4U A39U, the Kd came out at 31.1 nM. Next, A4U A39G: 10.9 nM.

As to A4U A46G, the Kd amounted to 58.7 nM. Turning to A4G C25G, the Kd came out at 5.98 nM. Regarding A4G C25U, the equilibrium dissociation constant (Kd) turned out to be 6.15 nM. Turning to A4G C25A, the Kd turned out to be 6.24 nM. Next, A4G A5C: 6.45 nM. As to A4G A5G, the Kd turned out to be 5.81 nM. The result for A4G A5U reads 5.91 nM. As to A5C C6G, the Kd stood at 5.97 nM. On to A5C C6A, for which the Kd came out at 7.97 nM. The result for A4G C57U reads 5.88 nM. A4G C57G: the Kd was determined as 7.07 nM. Turning to A4U U10G, the Kd was found to be 5.45 nM. Next, A4U U10A: 4.41 nM. For A4U U10C, the Kd was determined as 6.91 nM. The result for A4C reads 6.33 nM; that for A4G, 5.08 nM; that for A4U, 5.39 nM.

Take A4U A19G: the Kd amounted to 6.92 nM. On to A4U A19U, for which the Kd came to 5.66 nM. With A4U C9U, the Kd was 5.8 nM.

With A4U C9G, the Kd worked out at 5.93 nM. Next, A4U G63A: 13.6 nM; A4U G63U: 11.1 nM. Next, A4U G26A: 4.14 nM; A4U G26U: 4.31 nM; A4U C38U: 6.95 nM. For A4U A31G, the Kd was determined as 6.99 nM. Next, A4U A31U: 7.69 nM. Next, A4G G58U: 13.2 nM; A4U U41A: 86.3 nM; A4U U41G: 6.46 nM. On to A4U U41C, for which the Kd is 66 nM. Consider A4G C38U, for which the Kd amounted to 8.59 nM.

In the case of A4G C38A, the Kd is 44.4 nM.
